Calls of active or inactive are those of the source. No cut-off for these calls is given here.
How the values were obtained:
[1] = tested on: HepG2; experiment: Cell cycle arrest in human HepG2 cells assessed as accumulation at S phase at 1.25 uM after 8 hrs by propidium iodide staining-based flow cytometric analysis (reference value: 32.43%); type: functional
[2] = tested on: Mus musculus; experiment: Toxicity in BALB/c mouse bearing human A549 cells assessed as decrease in body weight at 20 mg/kg, iv administered at intervals of 2 days for 18 days; type: organism-based; design: dose 20 mg/kg, route intravenous; settings: in vivo
In short: (§1)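 Nude mice received 1 × 10⁷ A549 cells in 0.1 mL DMEM subcutaneously in the right gluteal region. At 100 mm³ tumour volume, 24 mice were randomised into four groups (n = 6). Test groups got 20 mg/kg in 0.2 mL physiological saline by tail vein every 2 days for 18 days. Vehicle control got saline; cisplatin 5 mg/kg weekly served as positive control. Tumour growth and body weight tracked; two-sided Student's t test.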

[3] = tested on: HCT-116; experiment: Antiproliferative activity against human HCT116 cells after 24 hrs by MTT assay; type: functional, cell-based; settings: HCT-116, 24 h
In short: (§2)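 MTT assay. 1 × 10⁴ cells per well were plated and incubated 24 h before dye was added (20 µL of 5 mg/mL MTT in PBS per well), then incubated until a purple precipitate formed. Precipitate dissolved in 150 µL DMSO after medium removal, then absorbance read.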

[4] = tested on: A549; experiment: Antitumor activity against human A549 cells xenografted in BALB/c mouse assessed as tumor growth inhibition at 20 mg/kg, iv administered at intervals of 2 days for 18 days relative to control; type: functional; settings: read-out: GI; in short: as §1
[5] = tested on: HepG2; experiment: Cell cycle arrest in human HepG2 cells assessed as accumulation at G1 phase at 1.25 uM after 8 hrs by propidium iodide staining-based flow cytometric analysis (reference value: 49.86%); type: functional
[6] = tested on: HepG2; experiment: Cell cycle arrest in human HepG2 cells assessed as accumulation at 5 uM after 8 hrs by propidium iodide staining-based flow cytometric analysis (reference value: 17.72%)
[7] = tested on: HepG2; experiment: Antiproliferative activity against human HepG2 cells after 24 hrs by MTT assay; type: functional, cell-based; settings: HepG2, 24 h; in short: as §2
[8] = tested on: HepG2; experiment: Cell cycle arrest in human HepG2 cells assessed as accumulation at G2/M phase at 5 uM after 8 hrs by propidium iodide staining-based flow cytometric analysis (reference value: […])
[9] = tested on: HepG2; experiment: Cell cycle arrest in human HepG2 cells assessed as accumulation at G2/M phase at 2.5 uM after 8 hrs by propidium iodide staining-based flow cytometric analysis (reference value: 17.72%); type: functional
[10] = tested on: HT-29; experiment: Antiproliferative activity against human HT-29 cells after 24 hrs by MTT assay; type: functional, cell-based; settings: HT-29, 24 h; in short: as §2
[11] = tested on: HepG2; experiment: Inhibition of alpha-tubulin in human HepG2 cells assessed as decrease in spindle formation at 1 uM after 24 hrs by DAPI staining-based immunofluorescence analysis; type: cell-based
[12] = tested on: SW-620; experiment: Antiproliferative activity against human SW620 cells after 24 hrs by MTT assay; type: functional, cell-based; settings: SW-620, 24 h; in short: as §2
[13] = tested on: HepG2; experiment: Cell cycle arrest in human HepG2 cells assessed as accumulation at G2/M phase at 1.25 uM after 8 hrs by propidium iodide staining-based flow cytometric analysis (reference value: 17.72%); type: functional
[14] = tested on: SK-OV-3; experiment: Antiproliferative activity against human SKOV3 cells after 24 hrs by MTT assay; type: functional, cell-based; settings: SK-OV-3, 24 h; in short: as §2
[15] = tested on: HepG2; experiment: Cell cycle arrest in human HepG2 cells assessed as accumulation at G1 phase at 5 uM after 8 hrs by propidium iodide staining-based flow cytometric analysis (reference value: 49.86%); type: functional
[16] = tested on: K562; experiment: Antiproliferative activity against human K562 cells after 24 hrs by MTT assay; type: functional, cell-based; settings: K562, 24 h; in short: as §2
[17] = tested on: HepG2; experiment: Cell cycle arrest in human HepG2 cells assessed as accumulation at G1 phase at 2.5 uM after 8 hrs by propidium iodide staining-based flow cytometric analysis (reference value: 49.86%); type: functional
[18] = tested on: HepG2; experiment: Inhibition of alpha-tubulin in human HepG2 cells assessed as decrease in microtubule formation at 1 uM after 24 hrs by DAPI staining-based immunofluorescence analysis; type: cell-based
[19] = tested on: HepG2; experiment: Cell cycle arrest in human HepG2 cells assessed as accumulation at S phase at 2.5 uM after 8 hrs by propidium iodide staining-based flow cytometric analysis (reference value: 32.43%); type: functional

SMILES | Activity [1] [%] | Activity [2] | IC50 [3] [nM] | inhibition in vivo at 20 mg/kg [4] [%] | Activity [5] [%] | Activity [6] [%] | IC50 [7] [nM] | Activity [8] [%] | Activity [9] [%] | IC50 [10] [nM] | inhibition [11] | IC50 [12] [nM] | Activity [13] [%] | IC50 [14] [nM] | Activity [15] [%] | IC50 [16] [nM] | Activity [17] [%] | inhibition [18] | Activity [19] [%]
CCN(CC)c1ccc(/C=C/C(=O)c2ccc(OC)c3c2OC(C)(C)C=C3)cc1 | 16.77 | Non-toxic | 620 | 84.1 | 40.67 | 9.99 | 590 | 90.01 | 78.35 | 550 | Active | 670 | 42.55 | 610 | 0 | 790 | 4.49 | Active | 17.17
COc1ccc(/C=C/C(=O)c2ccc(OC)c3c2OC(C)(C)C=C3)cc1 [MILLEPACHINE] | 20.35 | Non-toxic | 4660 | 69.4 | 10.34 | 91.65 | 1510 | 7.68 | 79.65 | 3290 | Active | 760 | 69.31 | 2360 | 0.66 | 4560 | 2.64 | Active | 17.71

— ChEMBL document CHEMBL2040816, “Design, synthesis, and structure-activity relationship studies of novel millepachine derivatives as potent antiproliferative agents” (Eur J Med Chem, 2012)
